Assay results published in ChEMBL document CHEMBL4387724, “2-Pyridineformamide N(4)-ring incorporated thiosemicarbazones inhibit MCF-7 cells by inhibiting JNK pathway” (Bioorg Med Chem Lett, 2019).

Columns and labels:
A-431 [1] = experiment: Cytotoxicity against human A431 cells assessed as reduction in cell growth incubated for 72 hrs by MTT assay; assay type: functional, cell-based; settings: A-431, 72 h
In short: (§1)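 Cells grown in DMEM with 10% FBS and penicillin-streptomycin at 37 °C, 5% CO2, seeded at 3000 cells/well and attached overnight. Screening series given at 1, 3, 10, 100 μM; follow-up agent at 100 nM–3 μM; both 72 h, with 0.1% DMSO vehicle. MTT (5 mg/mL stock) added for 3 h at 37 °C, formazan dissolved in DMSO, absorbance read at 570 nm. Viability expressed as % of DMSO-treated wells from replicates.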

A-375 [2] = experiment: Cytotoxicity against human A375 cells assessed as reduction in cell growth at 1 uM incubated for 72 hrs by MTT assay relative to control; assay type: functional; settings: A-375, 72 h, read-out: GI; in short: as §1
A-375 [3] = experiment: Cytotoxicity against human A375 cells assessed as reduction in cell growth at 10 uM incubated for 72 hrs by MTT assay relative to control; assay type: functional; settings: A-375, 72 h, read-out: GI; in short: as §1
A-431 [4] = experiment: Cytotoxicity against human A431 cells assessed as reduction in cell growth at 100 uM incubated for 72 hrs by MTT assay relative to control; assay type: functional; settings: A-431, 72 h, read-out: GI; in short: as §1
MCF7 [5] = experiment: Cytotoxicity against human MCF7 cells assessed as reduction in cell growth at 100 uM incubated for 72 hrs by MTT assay relative to control; assay type: functional; settings: MCF7, 72 h, read-out: GI; in short: as §1
A-375 [6] = experiment: Cytotoxicity against human A375 cells assessed as reduction in cell growth at 30 uM incubated for 72 hrs by MTT assay relative to control; assay type: functional; settings: A-375, 72 h, read-out: GI
MCF7 [7] = experiment: Cytotoxicity against human MCF7 cells assessed as reduction in cell growth at 1 uM incubated for 72 hrs by MTT assay relative to control; assay type: functional; settings: MCF7, 72 h, read-out: GI; in short: as §1
A-431 [8] = experiment: Cytotoxicity against human A431 cells assessed as reduction in cell growth at 3 uM incubated for 72 hrs by MTT assay relative to control; assay type: functional; settings: A-431, 72 h, read-out: GI; in short: as §1
A-375 [9] = experiment: Cytotoxicity against human A375 cells assessed as reduction in cell growth incubated for 72 hrs by MTT assay; assay type: functional, cell-based; settings: A-375, 72 h; in short: as §1
HeLa [10] = experiment: Cytotoxicity against human HeLa cells assessed as reduction in cell growth at 30 uM incubated for 72 hrs by MTT assay relative to control; assay type: functional; settings: read-out: GI
MCF7 [11] = experiment: Cytotoxicity against human MCF7 cells assessed as reduction in cell growth incubated for 72 hrs by MTT assay; assay type: functional, cell-based; settings: MCF7, 72 h; in short: as §1
HeLa [12] = experiment: Cytotoxicity against human HeLa cells assessed as reduction in cell growth at 10 uM incubated for 72 hrs by MTT assay relative to control; assay type: functional; settings: read-out: GI; in short: as §1
A-431 [13] = experiment: Cytotoxicity against human A431 cells assessed as reduction in cell growth at 30 uM incubated for 72 hrs by MTT assay relative to control; assay type: functional; settings: A-431, 72 h, read-out: GI
HeLa [14] = experiment: Cytotoxicity against human HeLa cells assessed as reduction in cell growth at 1 uM incubated for 72 hrs by MTT assay relative to control; assay type: functional; settings: read-out: GI; in short: as §1
MCF7 [15] = experiment: Cytotoxicity against human MCF7 cells assessed as reduction in cell growth at 30 uM incubated for 72 hrs by MTT assay relative to control; assay type: functional; settings: MCF7, 72 h, read-out: GI
HeLa [16] = experiment: Cytotoxicity against human HeLa cells assessed as reduction in cell growth incubated for 72 hrs by MTT assay; assay type: functional, cell-based; in short: as §1
MCF7 [17] = experiment: Cytotoxicity against human MCF7 cells assessed as reduction in cell growth at 3 uM incubated for 72 hrs by MTT assay relative to control; assay type: functional; settings: MCF7, 72 h, read-out: GI; in short: as §1
A-375 [18] = experiment: Cytotoxicity against human A375 cells assessed as reduction in cell growth at 3 uM incubated for 72 hrs by MTT assay relative to control; assay type: functional; settings: A-375, 72 h, read-out: GI; in short: as §1
A-431 [19] = experiment: Cytotoxicity against human A431 cells assessed as reduction in cell growth at 1 uM incubated for 72 hrs by MTT assay relative to control; assay type: functional; settings: A-431, 72 h, read-out: GI; in short: as §1
HeLa [20] = experiment: Cytotoxicity against human HeLa cells assessed as reduction in cell growth at 100 uM incubated for 72 hrs by MTT assay relative to control; assay type: functional; settings: read-out: GI; in short: as §1
HeLa [21] = experiment: Cytotoxicity against human HeLa cells assessed as reduction in cell growth at 3 uM incubated for 72 hrs by MTT assay relative to control; assay type: functional; settings: read-out: GI; in short: as §1
A-431 [22] = experiment: Cytotoxicity against human A431 cells assessed as reduction in cell growth at 10 uM incubated for 72 hrs by MTT assay relative to control; assay type: functional; settings: A-431, 72 h, read-out: GI; in short: as §1
MCF7 [23] = experiment: Cytotoxicity against human MCF7 cells assessed as reduction in cell growth at 10 uM incubated for 72 hrs by MTT assay relative to control; assay type: functional; settings: MCF7, 72 h, read-out: GI; in short: as §1
A-375 [24] = experiment: Cytotoxicity against human A375 cells assessed as reduction in cell growth at 100 uM incubated for 72 hrs by MTT assay relative to control; assay type: functional; settings: A-375, 72 h, read-out: GI; in short: as §1

## N/C(=N\NC(=S)N1CCCCCC1)c1ccccn1
A-431 [1]
  IC50: 3 µM
A-375 [2]
  inhibition of growth at 1 µM: 67%
A-375 [3]
  inhibition of growth at 10 µM: 86.5%
A-431 [4]
  inhibition of growth at 100 µM: 77.5%
MCF7 [5]
  inhibition of growth at 100 µM: 84%
A-375 [6]
  inhibition of growth at 30 µM: 90%
MCF7 [7]
  inhibition of growth at 1 µM: 25.3%
A-431 [8]
  inhibition of growth at 3 µM: 50.3%
A-375 [9]
  IC50: 0.74 µM
HeLa [10]
  inhibition of growth at 30 µM: 82.9%
MCF7 [11]
  IC50: 2.6 µM
HeLa [12]
  inhibition of growth at 10 µM: 67.4%
A-431 [13]
  inhibition of growth at 30 µM: 72.3%
HeLa [14]
  inhibition of growth at 1 µM: 21.3%
MCF7 [15]
  inhibition of growth at 30 µM: 76.5%
HeLa [16]
  IC50: 6 µM
MCF7 [17]
  inhibition of growth at 3 µM: 56%
A-375 [18]
  inhibition of growth at 3 µM: 78.6%
A-431 [19]
  inhibition of growth at 1 µM: 18.8%
HeLa [20]
  inhibition of growth at 100 µM: 88.7%
HeLa [21]
  inhibition of growth at 3 µM: 36.6%
A-431 [22]
  inhibition of growth at 10 µM: 67%
MCF7 [23]
  inhibition of growth at 10 µM: 62.2%
A-375 [24]
  inhibition of growth at 100 µM: 89%

## Cc1ccnc(/C(N)=N/NC(=S)N2CCCCC2)c1
A-431 [1]
  IC50: 18.9 µM
A-375 [2]
  inhibition of growth at 1 µM: 33.5%
A-375 [3]
  inhibition of growth at 10 µM: 81.2%
A-431 [4]
  inhibition of growth at 100 µM: 77.6%
MCF7 [5]
  inhibition of growth at 100 µM: 80.1%
A-375 [6]
  inhibition of growth at 30 µM: 80%
MCF7 [7]
  inhibition of growth at 1 µM: 21.2%
A-431 [8]
  inhibition of growth at 3 µM: 36.5%
A-375 [9]
  IC50: 1.9 µM
HeLa [10]
  inhibition of growth at 30 µM: 69.1%
MCF7 [11]
  IC50: 18.8 µM
HeLa [12]
  inhibition of growth at 10 µM: 62.1%
A-431 [13]
  inhibition of growth at 30 µM: 62.8%
HeLa [14]
  inhibition of growth at 1 µM: 15.3%
MCF7 [15]
  inhibition of growth at 30 µM: 61.7%
HeLa [16]
  IC50: 7.7 µM
MCF7 [17]
  inhibition of growth at 3 µM: 29.4%
A-375 [18]
  inhibition of growth at 3 µM: 69.5%
A-431 [19]
  inhibition of growth at 1 µM: 31.1%
HeLa [20]
  inhibition of growth at 100 µM: 70.8%
HeLa [21]
  inhibition of growth at 3 µM: 23.9%
A-431 [22]
  inhibition of growth at 10 µM: 39.7%
MCF7 [23]
  inhibition of growth at 10 µM: 40.7%
A-375 [24]
  inhibition of growth at 100 µM: 85.6%

## Cc1cccc(/C(N)=N/NC(=S)N2CCCC2)n1
A-431 [1]
  IC50: 4 µM
A-375 [2]
  inhibition of growth at 1 µM: 13.6%
A-375 [3]
  inhibition of growth at 10 µM: 55.9%
A-431 [4]
  inhibition of growth at 100 µM: 86.8%
MCF7 [5]
  inhibition of growth at 100 µM: 61.8%
A-375 [6]
  inhibition of growth at 30 µM: 60.8%
MCF7 [7]
  inhibition of growth at 1 µM: 17.4%
A-431 [8]
  inhibition of growth at 3 µM: 47.2%
A-375 [9]
  IC50: 2.9 µM
HeLa [10]
  inhibition of growth at 30 µM: 74.5%
MCF7 [11]
  IC50: 61.8 µM
HeLa [12]
  inhibition of growth at 10 µM: 79.2%
A-431 [13]
  inhibition of growth at 30 µM: 72.2%
HeLa [14]
  inhibition of growth at 1 µM: 8.7%
MCF7 [15]
  inhibition of growth at 30 µM: 40.1%
HeLa [16]
  IC50: 2.7 µM
MCF7 [17]
  inhibition of growth at 3 µM: 26.6%
A-375 [18]
  inhibition of growth at 3 µM: 51.3%
A-431 [19]
  inhibition of growth at 1 µM: 21%
HeLa [20]
  inhibition of growth at 100 µM: 80.1%
HeLa [21]
  inhibition of growth at 3 µM: 56.8%
A-431 [22]
  inhibition of growth at 10 µM: 67.6%
MCF7 [23]
  inhibition of growth at 10 µM: 38.2%
A-375 [24]
  inhibition of growth at 100 µM: 66.3%

## N/C(=N\NC(=S)N1CCN(c2ccccn2)CC1)c1ccc(F)cn1
A-431 [1]
  IC50: 13.4 µM
A-375 [2]
  inhibition of growth at 1 µM: 49.3%
A-375 [3]
  inhibition of growth at 10 µM: 56.8%
A-431 [4]
  inhibition of growth at 100 µM: 77.1%
MCF7 [5]
  inhibition of growth at 100 µM: 74.3%
A-375 [6]
  inhibition of growth at 30 µM: 73.2%
MCF7 [7]
  inhibition of growth at 1 µM: 13.4%
A-431 [8]
  inhibition of growth at 3 µM: 43%
A-375 [9]
  IC50: 1.4 µM
HeLa [10]
  inhibition of growth at 30 µM: 87%
MCF7 [11]
  IC50: 22 µM
HeLa [12]
  inhibition of growth at 10 µM: 80%
A-431 [13]
  inhibition of growth at 30 µM: 62.3%
HeLa [14]
  inhibition of growth at 1 µM: 22.5%
MCF7 [15]
  inhibition of growth at 30 µM: 58.6%
HeLa [16]
  IC50: 2 µM
MCF7 [17]
  inhibition of growth at 3 µM: 27.1%
A-375 [18]
  inhibition of growth at 3 µM: 53.1%
A-431 [19]
  inhibition of growth at 1 µM: 31.1%
HeLa [20]
  inhibition of growth at 100 µM: 83%
HeLa [21]
  inhibition of growth at 3 µM: 77.3%
A-431 [22]
  inhibition of growth at 10 µM: 47.4%
MCF7 [23]
  inhibition of growth at 10 µM: 35.8%
A-375 [24]
  inhibition of growth at 100 µM: 76.2%
